Calls of active or inactive are those of the source. No cut-off for these calls is given here.
What was measured:
[1] = tested on: ONS-76; assay: Induction of apoptosis in human ONS-76 cells assessed as increase in population of cells in sub-G1 phase at 500 nM incubated for 72 hrs by ELISA; assay type: functional, cell-based
Method in brief: (§1)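 Cell death ELISA on ONS-76 or UW-228 cells seeded 2 × 10^3 per well in triplicate and allowed 24h to adhere. Treated with 500 nM JQ1 or DMSO for 72h, then apoptotic cell death measured by Cell Death Detection ELISA per kit protocol. Experiments repeated at least 3 times.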

[2] = tested on: Daoy; assay: Anti-proliferative activity against human Daoy cells assessed as reduction in cell viability incubated for 72 hrs by MTT assay; assay type: functional, cell-based
Method in brief: (§2)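 Cells seeded in triplicate at 2 × 10^3 per well and allowed to adhere for 24h. JQ1 was given as serial dilutions in full medium, 1nM-6µM, from a 10 mM DMSO stock. Viability was read by MTT at each time point and IC50 derived from dose-response curves. Culture media were RPMI 1640/10% FCS for HD-MB3 (plus 1% NEAA), ONS-76, Daoy and UW-228, and EMEM/10% FCS for D-283 and D-341.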

[3] = tested on: D341 cell line; assay: Induction of apoptosis in human D341 cells assessed as increase in population of cells in sub-G1 phase at 500 nM incubated for 72 hrs by flow cytometry; assay type: functional, cell-based
Method in brief: (§3)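 Cells were cultured with 500 nM JQ1 or DMSO control, trypsinised and washed 3 times in PBS. DNA was stained with propidium iodide for 15 min and DNA content analysed by flow cytometry to give G1 and sub-G1 fractions.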

[4] = tested on: D341 cell line; assay: Antiproliferative activity against human D341 cells at 500 nM incubated for 72 hrs by BrdU ELISA method; assay type: functional, cell-based
Method in brief: (§4)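 Cells seeded in triplicate at 2 × 10^3 per well with 24h adherence, then treated with 500 nM JQ1 or DMSO control for 72h. Proliferation was measured by BrdU incorporation ELISA. Experiments were run independently at least 3 times.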

[5] = target: Bromodomain-containing protein 4 (Homo sapiens) (UniProt O60885); conditions: Daoy, dose 500.0 nM, time 72.0 hrs
[6] = tested on: HD-MB03; assay: Antitumor activity against human HD-MB03 cells xenografted in female athymic (nu/nu) mouse assessed as increase in mouse survival time at 50 mg/kg, ip for 28 days relative to untreated control; assay type: functional, organism-based; conditions: time 28.0 day
Method in brief: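 Female athymic nu/nu mice, 4 weeks old, received 2 × 10^7 HD-MB3 cells in Matrigel subcutaneously in the left flank. At 150–200 mm3 they were randomised, n=7 per group, to JQ1 50 mg/kg ip daily or vehicle for 28 days or until tumours exceeded 1000 mm3. Calipers were used, with volume = (breadth × length × height)/2. Time to 1000 mm3 was analysed by Kaplan-Meier.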

[7] = tested on: UW228; assay: Induction of apoptosis in human UW228 cells assessed as increase in population of cells in sub-G1 phase at 500 nM incubated for 72 hrs by ELISA; assay type: functional, cell-based; method in brief: as §1
[8] = tested on: HD-MB03; assay: Antiproliferative activity against human HD-MB03 cells at 500 nM incubated for 72 hrs by BrdU ELISA method; assay type: functional, cell-based; method in brief: as §4
[9] = tested on: Daoy; assay: Induction of apoptosis in human Daoy cells assessed as increase in population of cells in sub-G1 phase at 500 nM incubated for 72 hrs by flow cytometry; assay type: functional, cell-based; method in brief: as §3
[10] = tested on: D283 Med; assay: Antiproliferative activity against human D283 cells at 500 nM incubated for 72 hrs by BrdU ELISA method; assay type: functional, cell-based; method in brief: as §4
[11] = tested on: Daoy; assay: Anti-proliferative activity against human Daoy cells assessed as reduction in cell viability incubated for 120 hrs by MTT assay; assay type: functional, cell-based; method in brief: as §2
[12] = target: Bromodomain-containing protein 4 (Homo sapiens) (UniProt O60885); conditions: HD-MB03, dose 500.0 nM, time 6-24 hrs
[13] = tested on: HD-MB03; assay: Anti-proliferative activity against human HD-MB03 cells expressing dominant-negative TP53 mutant assessed as reduction in cell viability at 1 to 6000 nM incubated for 72 hrs by MTT assay; assay type: functional, cell-based; conditions: dose 1-6000 nM
Method in brief: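 HD-MB3 was stably transfected with pMSCV-puro-p53DD and selected in 2 μg/mL puromycin. Cells were seeded in triplicate at 2 × 10^3 per well with 24h adherence, then exposed to serially diluted JQ1 in full medium for 72h. Viability was read by MTT.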

[14] = tested on: ONS-76; assay: Anti-proliferative activity against human ONS-76 cells assessed as reduction in cell viability incubated for 120 hrs by MTT assay; assay type: functional, cell-based; conditions: ONS-76, 120 h; method in brief: as §2
[15] = tested on: HD-MB03; assay: Anti-proliferative activity against human HD-MB03 cells assessed as reduction in cell viability incubated for 96 hrs by MTT assay; assay type: functional, cell-based; conditions: HD-MB03, 96 h; method in brief: as §2
[16] = tested on: UW228; assay: Antiproliferative activity against human UW228 cells at 500 nM incubated for 72 hrs by BrdU ELISA method; assay type: functional, cell-based; method in brief: as §4
[17] = tested on: HD-MB03; assay: Anti-proliferative activity against human HD-MB03 cells assessed as reduction in cell viability incubated for 48 hrs by MTT assay; assay type: functional, cell-based; conditions: HD-MB03, 48 h; method in brief: as §2
[18] = tested on: Daoy; assay: Induction of apoptosis in human Daoy cells assessed as increase in population of cells in G1 phase at 500 nM incubated for 72 hrs by flow cytometry; assay type: functional, cell-based; method in brief: as §3
[19] = tested on: Daoy; assay: Antiproliferative activity against human Daoy cells at 500 nM incubated for 72 hrs by BrdU ELISA method; assay type: functional, cell-based; method in brief: as §4
[20] = tested on: D341 cell line; assay: Induction of apoptosis in human D341 cells assessed as increase in population of cells in G1 phase at 500 nM incubated for 72 hrs by flow cytometry; assay type: functional, cell-based; method in brief: as §3
[21] = tested on: D283 Med; assay: Induction of apoptosis in human D283 cells assessed as increase in population of cells in G1 phase at 500 nM incubated for 72 hrs by ELISA; assay type: functional, cell-based
[22] = tested on: UW228; assay: Induction of apoptosis in human UW228 cells assessed as increase in population of cells in sub-G1 phase at 500 nM incubated for 72 hrs by flow cytometry; assay type: functional, cell-based
Method in brief: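 PI flow cytometry: cells seeded in triplicate, adhered 24h, then exposed to 500 nM JQ1 or DMSO control (methods give 48h culture, legend gives 72h). Harvested by trypsin, washed 3 times in PBS, stained with propidium iodide 15 min, DNA content read by flow cytometry. Sub-G1 fraction taken as apoptotic. Experiments repeated at least 3 times.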

[23] = tested on: D341 cell line; assay: Anti-proliferative activity against human D341 cells assessed as reduction in cell viability incubated for 96 hrs by MTT assay; assay type: functional, cell-based; conditions: D341, 96 h; method in brief: as §2
[24] = target: Bromodomain-containing protein 4 (Homo sapiens) (UniProt O60885); conditions: HD-MB03, dose 500.0 nM, time 6-24 hrs; remark: listed apart in the source
[25] = tested on: Daoy; assay: Induction of apoptosis in human Daoy cells assessed as increase in population of cells in G1 phase at 500 nM incubated for 72 hrs by ELISA; assay type: functional, cell-based
[26] = tested on: D283 Med; assay: Induction of apoptosis in human D283 cells assessed as increase in population of cells in sub-G1 phase at 500 nM incubated for 72 hrs by ELISA; assay type: functional, cell-based
[27] = tested on: D283 Med; assay: Anti-proliferative activity against human D283 cells assessed as reduction in cell viability incubated for 48 hrs by MTT assay; assay type: functional, cell-based; method in brief: as §2
[28] = target: Bromodomain-containing protein 4 (Homo sapiens) (UniProt O60885); conditions: HD-MB03, dose 500.0 nM, time 12.0 hrs

For `Cc1sc2c(c1C)C(c1ccc(Cl)cc1)=N[C@@H](CC(=O)OC(C)(C)C)c1nnc(C)n1-2`, the Activity [1] was “Active”, the IC50 [2] was > 1000 nM and the Activity [3] was “Active”. For the same molecule, the Activity [4] was “Active”, the inhibition [5] was “Active” and the Activity [6] was “Active”. For the same molecule, the Activity [7] was “Active”, the Activity [8] was “Active” and the Activity [9] was “Active”. The Activity [10] was “Active”, the IC50 [11] was 544 nM and the inhibition [12] was “Active”. The Activity [13] was “inactive”, the IC50 [14] was 123 nM and the IC50 [15] was 172 nM. For the same molecule, the Activity [16] was “Active”, the IC50 [17] was 364 nM and the Activity [18] was “Active”. For the same molecule, the Activity [19] was “Active”, the Activity [20] was “Active” and the Activity [21] was “Active”. The Activity [22] was “Active”, the IC50 [23] was 157 nM and the inhibition [24] was “Active”. The Activity [25] was “Active”, the Activity [26] was “Active” and the IC50 [27] was > 1000 nM. The inhibition [28] was “Active”.

— ChEMBL document CHEMBL5712071, “BET bromodomain protein inhibition is a therapeutic option for medulloblastoma” (Oncotarget, 2013)
